The nature of series [1]: Dissociation constant, pKa of the compound by potentiometric titration assay. Format: physicochemical.
Series [2] in a line: Drug metabolism in human liver microsomes at 1 uM after 15 min by HPLC-MS/MS analysis. Format: ADME. The note with it: read-out: Drug metabolism.
A short description of series [3]: Drug metabolism in mouse liver microsomes at 1 uM after 15 min by HPLC-MS/MS analysis. Format: ADME. As to conditions: read-out: Drug metabolism.
Series [4] can be described thus: Distribution coefficient, logD of the compound by chromatography. The series is classed as physicochemical. The note with it: octanol/water.
A short description of series [5]: Drug metabolism in dog liver microsomes at 1 uM after 15 min by HPLC-MS/MS analysis. The note with it: read-out: Drug metabolism. Format: ADME, Canis lupus familiaris. The method in brief: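 Final solvent 0.01% DMSO and 0.5% acetonitrile. Reaction started with NADPH and quenched with acetonitrile at 15 min. Percent metabolized is parent loss measured by HPLC-MS/MS.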

Series [6] in a line: Ratio of drug level in brain to plasma of pathogen free CD1 Swiss mouse at 10 mg/kg, po. Format: ADME, organism-based. The gist of the method: (§1)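 Fasted male CD1 Swiss SPF mice dosed 10 mg/kg p.o. (n=6) in 20% HPβCD at pH 3.9 or 20% SBEβCD at pH 3.5. Plasma and brain taken at 2, 4 and 7 h. One hemisphere used for drug bioanalysis; the other was homogenized for Aβ42 and Aβ total by sandwich immunoassay. Kp calculated from AUC0-last.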

Series [7] can be described thus: Drug uptake in pathogen free CD1 Swiss mouse brain at 10 mg/kg, po after 4 hrs. The series is classed as ADME, organism-based. The note with it: read-out: Drug uptake. The gist of the method:
as §1

Series [8] is described as follows: Elimination half-life in Beagle dog at 2.5 mg/kg, po. The series is classed as ADME, organism-based, Canis lupus familiaris. The note with it: in vivo, read-out: beta t1/2 (converted). The gist of the method: (§2)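 Fasted Beagle dogs, 2 male and 2 female per dose group, given doses from 0.08 to 10 mg/kg in 20% HPβCD at pH 3.5. Plasma drug levels followed over time to give Cmax, Tmax and T½. CSF Aβ42 measured by MesoScale electrochemiluminescence for up to 50 h after dosing.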

The nature of series [9]: Cmax in Beagle dog at 2.5 mg/kg, po. Format: ADME, organism-based, Canis lupus familiaris. Further details: dose 2.5 mg/kg, route oral. The note with it: in vivo. The gist of the method: as §2
Series [10] is described as follows: Tmax in Beagle dog at 2.5 mg/kg, po. The series is classed as ADME, organism-based, Canis lupus familiaris. As to conditions: in vivo. The method in brief: as §2
For another series, the system named is MDR1 (human). Nature of the series: Apparent permeability across apical to basolateral side in pig LLC cells transfected with human MDR1 at 5 uM by HPLC-MS/MS analysis. The series is classed as ADME, cell-based, Sus scrofa. The note with it: LLC-PK1.

Molecules are shown by their SMILES.

In the case of `COc1cnc(C(=O)Nc2ccc(F)c([C@@]3(C)N=C(N)CO[C@@H]3F)c2)cn1`, in series [1], the pKa was found to be 7.8. Further, the metabolised at 0.25 h, 1 µM in series [2] stood at 31%; in series [3], 3%; in series [5] it was 70%. In series [4], this compound came in with a chromatographic logD of 2.04. Besides, the Kp in series [6] was found to be 0.65. In addition, the concentration at 4 h in series [7] was found to be 195 ng/g.

On to `C[C@]1(c2cc(N)ccc2F)N=C(N)CO[C@@H]1F`, for which, in [1], the pKa came out at 8.1.

Compound `COc1cnc(C(=O)Nc2ccc(F)c([C@@]3(C4CC4)N=C(N)CO[C@@H]3F)c2)cn1` gave a pKa in series [1] of 7.8.

In [1], `CC1(c2ccccc2)COCC(N)=N1` (stereo not drawn) showed a pKa of 9.8.

In series [1], `C[C@]1(c2cc(NC(=O)c3ccc(C#N)cn3)ccc2F)N=C(N)CO[C@@H]1F` had a pKa of 7.9. Further, the metabolised at 0.25 h, 1 µM in series [2] is 0%; in series [3], 2%; in series [5], 0%. Moreover, the Kp in series [6] amounted to 0.33. Besides, the half-life in series [8] is 25 h. In addition, the concentration at 4 h in series [7] came out at 98 ng/g. This compound also registered a Cmax in series [9] of 571 ng/mL. Besides, the Tmax in series [10] came out at 2.5 h.

For the compound `Cc1cc(Cl)cnc1C(=O)Nc1ccc(F)c([C@@]2(C)N=C(N)CO[C@@H]2F)c1`, the pKa in series [1] worked out at 7.4. Moreover, the results for the metabolised at 0.25 h, 1 µM in series [2], in series [3] and in series [5] were 16%, 98% and 21%, respectively. Moreover, in the series on MDR1 (human), the Papp A→B at 5 µM amounted to 9.3 ×10⁻⁶ cm/s.

In turn, `C[C@]1(c2cc(N)ccc2F)N=C(N)CO[C@H]1C(F)(F)F` returned a pKa in series [1] of 8.

For `C[C@]1(c2cc(NC(=O)c3ccc(Cl)cn3)ccc2F)N=C(N)CO[C@@H]1F`, in series [1], the pKa was 7.9. Moreover, the metabolised at 0.25 h, 1 µM in series [2] worked out at 0%; in series [3] it was 17%; in series [5], 7%. The Papp A→B at 5 µM in the series on MDR1 (human) amounted to 8.5 ×10⁻⁶ cm/s.

Compound `C[C@@]1(c2cccc(NC(=O)c3ccc(Cl)cn3)c2)COCC(N)=N1` yielded a pKa in series [1] of 9.6. Moreover, the metabolised at 0.25 h, 1 µM came to 0% in series [2] and 6% in series [3].

`COc1cnc(C(=O)Nc2ccc(F)c([C@@]3(C)N=C(N)CO[C@]3(F)C(F)(F)F)c2)cn1` registered a pKa in [1] of 6.9.

In turn, `COc1cnc(C(=O)Nc2cc([C@@]3(C)N=C(N)CO[C@@H]3F)ccn2)cn1` (racemic) had a pKa in [1] of 2.8.

The compound `COc1cnc(C(=O)Nc2ccc(F)c([C@]3(C)COCC(N)=N3)c2)cn1` had a pKa in [1] of 9. Besides, the metabolised at 0.25 h, 1 µM worked out at 1% in [2] and 6% in series [3]. In addition, the Papp A→B at 5 µM in the series on MDR1 (human) was 3.7 ×10⁻⁶ cm/s.

Turning to `COc1cnc(C(=O)Nc2ccnc([C@@]3(C)N=C(N)CO[C@@H]3F)c2)cn1` (racemic), the pKa in series [1] was 2.6.

As for `COc1cnc(C(=O)Nc2ccc(F)c([C@@]3(C)N=C(N)CO[C@@]3(F)C(F)(F)F)c2)cn1`, the pKa in [1] is 6.8. Also, in series [4], the chromatographic logD is 3.43.

As to `COc1cnc(C(=O)Nc2ccc(F)c([C@@]3(C)N=C(N)CO[C@H]3F)c2)cn1`, the pKa in series [1] came to 7.6.

The values above are taken from ChEMBL document CHEMBL3632560, “1,4-Oxazine β-Secretase 1 (BACE1) Inhibitors: From Hit Generation to Orally Bioavailable Brain Penetrant Leads” (J Med Chem, 2015).
